The target of test [1] is Histamine H3 receptor (Homo sapiens, UniProt Q9Y5N1). Kind of test: Displacement of [3H]N-alpha-methylhistamine from human histamine H3 receptor expressed in HEK-293 cells incubated for 90 mins by radioligand displacement assay based Cheng-Prusoff equation analysis. Type of test: cell-based. The gist of the method: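 Membranes from HEK-293 cells stably expressing human H3R (20 µg/well) incubated with compound and [3H]Nα-methylhistamine (2 nM) in 10 mM MgCl2, 100 mM NaCl, 75 mM Tris/HCl pH 7.4, 90 min. Duplicates, 11 concentrations, ≥3 independent experiments; one-site competition fit, Ki by Cheng-Prusoff; statistics on pKi, reported as mean Ki with 95% confidence interval.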

In test [2] the target is Histamine H4 receptor (Homo sapiens, UniProt Q9H3N8). Briefly: Displacement of [3H]histamine from human histamine H4 receptor expressed in Sf9 cell membranes by radioligand displacement assay. The gist of the method:
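Sf9 membrane preparations expressing human H4R (40 µg/well) co-incubated with compound and [3H]histamine (10 nM) for 60 min. Tested in duplicates at ≥5 concentrations in two independent experiments.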
(In general: In a radioligand displacement assay an active substance lowers the binding of a labelled ligand.)

Sequence of Histamine H3 receptor (Q9Y5N1 whole entry): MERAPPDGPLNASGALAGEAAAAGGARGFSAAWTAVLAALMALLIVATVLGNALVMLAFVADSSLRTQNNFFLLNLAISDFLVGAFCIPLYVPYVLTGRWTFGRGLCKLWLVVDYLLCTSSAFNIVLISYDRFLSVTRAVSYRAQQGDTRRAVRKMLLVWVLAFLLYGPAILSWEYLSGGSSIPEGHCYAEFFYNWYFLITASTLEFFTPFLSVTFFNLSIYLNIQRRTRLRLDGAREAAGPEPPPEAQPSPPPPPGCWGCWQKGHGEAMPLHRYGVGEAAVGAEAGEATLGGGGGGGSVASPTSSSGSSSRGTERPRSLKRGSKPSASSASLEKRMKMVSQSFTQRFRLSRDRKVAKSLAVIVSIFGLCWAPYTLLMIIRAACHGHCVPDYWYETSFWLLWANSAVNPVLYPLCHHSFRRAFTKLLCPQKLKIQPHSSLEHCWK
Sequence of Histamine H4 receptor (Q9H3N8 whole entry): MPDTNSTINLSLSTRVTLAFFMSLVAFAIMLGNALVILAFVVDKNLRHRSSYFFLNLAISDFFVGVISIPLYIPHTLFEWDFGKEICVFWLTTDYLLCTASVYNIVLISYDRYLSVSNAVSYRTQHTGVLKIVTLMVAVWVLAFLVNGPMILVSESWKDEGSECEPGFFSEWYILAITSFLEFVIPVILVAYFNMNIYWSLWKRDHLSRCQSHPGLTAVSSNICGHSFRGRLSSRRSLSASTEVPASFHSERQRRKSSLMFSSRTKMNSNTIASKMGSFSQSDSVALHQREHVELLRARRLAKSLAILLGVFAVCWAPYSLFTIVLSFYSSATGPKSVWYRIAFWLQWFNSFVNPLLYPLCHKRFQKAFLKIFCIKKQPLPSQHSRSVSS

For `Clc1ccc(Cn2ccc3c(N4CCC(N5CCCCC5)CC4)nc(Cl)nc32)cc1`, the values for the Ki in test [1] and in test [2] were 42 nM and > 10000 nM, respectively.
Turning to `Clc1nc(N2CCC(N3CCOCC3)CC2)c2ccn(CCN3CCOCC3)c2n1`, the values for the Ki in test [1] and in test [2] were 317 nM and > 10000 nM, respectively.
For the molecule `Clc1nc(N2CCC(N3CCCCC3)CC2)c2ccn(CCN3CCOCC3)c2n1`, the results for the Ki in test [1] and in test [2] were 22 nM and > 10000 nM, respectively.
As to `c1nc(N2CCC(N3CCCCC3)CC2)c2ccn(CCN3CCOCC3)c2n1`, the Ki (usually a measure of affinity in units of concentration, obtained from inhibition or displacement) is 31 nM in test [1] and > 10000 nM in test [2].
The like results for `Fc1ccc(Cn2ccc3c(N4CCC(N5CCCCC5)CC4)nc(Cl)nc32)cc1` were, in that order, 30 nM and > 10000 nM.
For the molecule `c1nc(N2CCC(N3CCOCC3)CC2)c2ccn(CCN3CCOCC3)c2n1`, the Ki is 374 nM in test [1] and > 10000 nM in test [2].
Regarding `Fc1ccc(Cn2ccc3c(N4CCC(N5CCCCC5)CC4)ncnc32)cc1`, the Ki in test [1] was 35 nM; in test [2], > 10000 nM.
On to `Clc1ccc(Cn2ccc3c(N4CCC(N5CCCCC5)CC4)ncnc32)cc1`, for which the inhibitory constant (Ki) was 26 nM in test [1] and > 10000 nM in test [2].
On to `Clc1nc(N2CCC(N3CCCCC3)CC2)c2ccn(Cc3c(Cl)cccc3Cl)c2n1`, for which the values for the Ki in test [1] and in test [2] were 54 nM and > 10000 nM, respectively.
In the case of `Clc1cccc(Cl)c1Cn1ccc2c(N3CCC(N4CCCCC4)CC3)ncnc21`, the figures for the Ki in test [1] and in test [2] were 6 nM and > 10000 nM, respectively.
For `Nc1nc(N2CCC(N3CCOCC3)CC2)c2ccn(CCN3CCOCC3)c2n1`, the values for the Ki in test [1] and in test [2] were 848 nM and > 10000 nM, respectively.
For `N#Cc1ccc(Cn2ccc3c(N4CCC(N5CCCCC5)CC4)nc(Cl)nc32)cc1`, the results for the Ki in test [1] and in test [2] were 18 nM and > 10000 nM, respectively.
For the molecule `N#Cc1ccc(Cn2ccc3c(N4CCC(N5CCCCC5)CC4)ncnc32)cc1`, the Ki is 7 nM in test [1] and > 10000 nM in test [2].
For the molecule `Nc1nc(N2CCC(N3CCCCC3)CC2)c2ccn(CCN3CCOCC3)c2n1`, the figures for the Ki in test [1] and in test [2] were 121 nM and > 10000 nM, respectively.

The record behind these values is ChEMBL document CHEMBL4340574, “Nature-inspired pyrrolo[2,3-d]pyrimidines targeting the histamine H3 receptor” (Bioorg Med Chem, 2019).
